Measurements reported in ChEMBL document CHEMBL4354866, “TREK Channel Family Activator with a Well-Defined Structure-Activation Relationship for Pain and Neurogenic Inflammation” (J Med Chem, 2020).
The source made the active and inactive calls.

Tests used:
Mus musculus = experiment: Analgesic activity in mouse model of spared nerve injury assessed as reduction in cold hyperalgesia at 5 mg/kg, ip measured at 7 days interval for up to 21 days post spared nerve injury by cold plantar test; type: functional, organism-based
In short: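 SNI mice acclimated 3 days on a 6 mm glass plate; compound 5 mg/kg i.p. A dry-ice-packed syringe was applied to the centre of the left hindpaw. Withdrawal latency timed by stopwatch, cut-off 30 s; n = 8–10.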

[1] = biological target: T1, Potassium channel subfamily K member 2 (Rattus norvegicus) (UniProt Q920B6); experiment: Activation of TREK in depolarized Sprague-Dawley rat DRG neurons assessed as resting membrane potential at 10 uM by whole cell […] electrophysiological analysis
T1 sequence (whole entry): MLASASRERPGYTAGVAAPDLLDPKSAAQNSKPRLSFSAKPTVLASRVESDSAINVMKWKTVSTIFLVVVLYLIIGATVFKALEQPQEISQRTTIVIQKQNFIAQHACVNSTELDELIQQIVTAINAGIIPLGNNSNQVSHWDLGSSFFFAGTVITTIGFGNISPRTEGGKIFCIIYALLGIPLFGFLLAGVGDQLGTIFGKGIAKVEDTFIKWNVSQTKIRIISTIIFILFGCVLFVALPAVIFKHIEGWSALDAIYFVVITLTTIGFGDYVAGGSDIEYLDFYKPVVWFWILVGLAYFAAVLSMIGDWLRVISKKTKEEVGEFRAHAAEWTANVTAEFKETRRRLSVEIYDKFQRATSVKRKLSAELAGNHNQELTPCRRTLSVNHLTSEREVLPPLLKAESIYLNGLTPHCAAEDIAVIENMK
In short: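 Dissociated rat DRG neurons in current clamp, held at 0 pA. Resting membrane potential recorded before and during 10 μM compound; n = 18 cells from 4 rats; paired t test.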

[2] = biological target: T2, Potassium channel subfamily K member 13 (Homo sapiens) (UniProt Q9HB14); experiment: Activation of recombinant human THIK1 expressed in HEK293T cells assessed as increase in K+ current amplitude at 10 uM by whole cell voltage clamp electrophysiological analysis; type: cell-based
T2 sequence (whole entry): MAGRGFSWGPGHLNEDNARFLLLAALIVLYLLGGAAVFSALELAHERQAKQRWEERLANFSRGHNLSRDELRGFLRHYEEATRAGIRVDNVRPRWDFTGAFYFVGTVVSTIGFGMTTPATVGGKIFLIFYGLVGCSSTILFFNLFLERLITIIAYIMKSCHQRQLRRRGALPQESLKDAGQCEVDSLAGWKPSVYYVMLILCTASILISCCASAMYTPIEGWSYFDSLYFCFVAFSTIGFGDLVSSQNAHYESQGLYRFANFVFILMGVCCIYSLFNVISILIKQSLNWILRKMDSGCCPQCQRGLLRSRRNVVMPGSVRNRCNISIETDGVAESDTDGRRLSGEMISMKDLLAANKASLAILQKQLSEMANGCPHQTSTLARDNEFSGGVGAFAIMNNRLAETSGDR
In short: (§1)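 HEK-293T cells transiently transfected with the human K2P channel. Whole-cell clamp at -60 mV, 500-ms ramp -120 to +60 mV. Pipette 140 KCl (pH 7.4), external 145 NaCl/4 KCl (pH 7.3). Compound 10 μM, diluted from 10 mM DMSO stock into external solution.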

[3] = biological target: Potassium channel subfamily K member 2 (Homo sapiens, UniProt O95069, G275C); experiment: Activation of recombinant human TREK1 G275C mutant expressed in HEK293T cells assessed as increase in K+ current amplitude in presence of MTSET by whole cell voltage clamp electrophysiological analysis; type: cell-based
In short: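 Human TREK-1 G275C expressed in HEK-293T, whole-cell ramp recordings. Tested with or without MTSET, 1 mM final, diluted from 0.5 M DMSO stock within 120 s of application. Concentration–response curves for EC50, n = 5–19; 10 μM single-point comparison by one-way ANOVA with Tukey test.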

[4] = biological target: T3, TREK-2 two-pore-domain K+ channel (Mus musculus, UniProt Q3LS20); experiment: Activation of recombinant mouse TREK2 expressed in HEK293T cells assessed as increase in K+ current amplitude by whole cell voltage clamp electrophysiological analysis; type: cell-based
T3 sequence (Q3LS20 whole entry): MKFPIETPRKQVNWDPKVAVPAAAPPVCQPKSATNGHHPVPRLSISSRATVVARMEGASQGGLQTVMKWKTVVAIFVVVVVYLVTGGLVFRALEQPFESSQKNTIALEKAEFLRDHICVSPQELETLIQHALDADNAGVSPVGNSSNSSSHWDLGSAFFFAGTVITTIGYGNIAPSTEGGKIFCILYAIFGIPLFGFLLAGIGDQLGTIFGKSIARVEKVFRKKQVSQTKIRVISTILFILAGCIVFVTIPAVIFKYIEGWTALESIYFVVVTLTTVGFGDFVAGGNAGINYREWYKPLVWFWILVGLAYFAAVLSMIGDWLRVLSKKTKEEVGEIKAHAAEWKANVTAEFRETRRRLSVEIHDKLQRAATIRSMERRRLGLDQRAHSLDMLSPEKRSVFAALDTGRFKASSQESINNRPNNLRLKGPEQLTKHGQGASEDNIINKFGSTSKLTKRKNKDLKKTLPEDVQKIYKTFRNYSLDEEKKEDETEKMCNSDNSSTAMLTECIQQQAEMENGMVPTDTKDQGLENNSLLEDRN
In short: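 Transiently transfected HEK-293T cells, whole-cell voltage clamp. Held at -60 mV, 500-ms ramp -120 to +60 mV. Pipette (mM) 140 KCl, 5 EGTA, 10 HEPES, pH 7.4; external 145 NaCl, 4 KCl, pH 7.3. Compound diluted from 10 mM DMSO stock and applied extracellularly. Current increase over control fitted to concentration–response curves for EC50.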

[5] = biological target: Potassium channel subfamily K member 9 (Homo sapiens) (UniProt Q9NPC2); experiment: Activation of recombinant human TASK3 expressed in HEK293T cells assessed as increase in K+ current amplitude at 10 uM by whole cell voltage clamp electrophysiological analysis; type: cell-based; in short: as §1
Chain of Potassium channel subfamily K member 9 (Homo sapiens) (Q9NPC2 whole entry): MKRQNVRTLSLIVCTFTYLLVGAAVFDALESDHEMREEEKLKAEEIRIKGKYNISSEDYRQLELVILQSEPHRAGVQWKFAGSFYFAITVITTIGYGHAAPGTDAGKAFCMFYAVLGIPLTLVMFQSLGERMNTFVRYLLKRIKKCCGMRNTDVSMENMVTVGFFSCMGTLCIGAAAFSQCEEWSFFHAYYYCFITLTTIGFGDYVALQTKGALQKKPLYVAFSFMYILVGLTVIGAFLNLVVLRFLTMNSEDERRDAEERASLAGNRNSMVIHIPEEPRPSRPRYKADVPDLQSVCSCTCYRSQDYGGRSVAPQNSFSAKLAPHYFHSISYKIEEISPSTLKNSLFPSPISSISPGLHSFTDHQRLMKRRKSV

Chain of Potassium channel subfamily K member 2 (O95069 whole entry G275C): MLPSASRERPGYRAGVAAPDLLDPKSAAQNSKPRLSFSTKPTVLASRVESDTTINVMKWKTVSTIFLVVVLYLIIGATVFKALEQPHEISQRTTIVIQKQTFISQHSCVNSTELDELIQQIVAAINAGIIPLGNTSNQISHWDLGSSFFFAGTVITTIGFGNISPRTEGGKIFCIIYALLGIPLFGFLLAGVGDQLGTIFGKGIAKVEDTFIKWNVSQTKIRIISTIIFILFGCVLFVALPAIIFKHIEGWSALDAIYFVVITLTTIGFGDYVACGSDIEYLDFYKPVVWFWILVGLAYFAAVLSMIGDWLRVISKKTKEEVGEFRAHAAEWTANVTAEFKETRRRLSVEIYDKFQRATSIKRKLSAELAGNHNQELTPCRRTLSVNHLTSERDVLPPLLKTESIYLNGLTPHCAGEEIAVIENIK

Activity [1]: 1.12 mV
Activity [2]: Active
EC50 [3]: 18.4 µM
EC50 [4]: 11.3 µM
Activity [5]: Active
Structure (SMILES): Cc1ccc2nc(-c3ccc(NC(=O)[C@@H]4CC[C@H](C(=O)O)C4)cc3)sc2c1
Activity (Mus musculus): Active
